Test results published in ChEMBL document CHEMBL1132380, “Drug delivery systems employing 1,4- or 1,6-elimination: poly(ethylene glycol) prodrugs of amine-containing compounds” (J Med Chem, 1999).

Assays:
Mus musculus [1] = assay: T/C of median tumor volumes when 3 mg/kg/dose of compound was given to BALB/c mice bearing sc M109 on days 3 and 6 (iv) after inoculation (control ~2000 mm**3); format: functional
Method in brief: (§1)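 Female balb/c mice (20–25 g) given about 5×10^5 M109 cells sc in the left flank on day 0. M109 grown in EMEM with 10% FBS. Dosing is 3 mg/kg/dose of active DNR, ip on days 1 and 4 or iv on days 3 and 6. Groups of 6 include untreated controls. Median tumor volumes compared when control median reached about 2000 mm³.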

Mus musculus [2] = assay: T/C of median tumor volumes when 3 mg/kg/dose of compound was given to BALB/c mice bearing sc M109 on days 1 and 4 (ip) after inoculation (control ~2000 mm**3); format: functional; settings: route intraperitoneal; method in brief: as §1
[3] = Half-life in buffer at pH 7.4; format: ADME
Method in brief: (§2)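 Release of free drug and hydrolysis of PEG conjugate followed in PBS (pH 7.4) or fresh rat plasma at 37 °C. Half-life derived from these rates. Run in duplicate; SD ±10%.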

P388 = assay: Compound was evaluated for cytotoxicity against P388 leukemia cell line.; format: functional, cell-based; settings: Mus musculus
[4] = Half-life in rat plasma; format: ADME; method in brief: as §2
Mus musculus [5] = assay: Effect of 3 mg/kg/dose of compound given iv q4d x 3 against sc human ovarian tumor (SK-OV3) in mice expressed as % tumor volume change from initial by day 30; format: functional
Method in brief: (§3)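 Female nu/nu mice (18–24 g) given 1×10^6 SKOV3 cells sc in the left flank in 0.1 mL medium. SKOV3 grown in McCoy's 5a with 15% FBS. Dosing starts at about 70 mm³ mean tumor volume (day 1), with 3 mg/kg/dose DNR content iv on days 1, 5 and 9. n = 5/group against untreated controls. Mean volumes compared at day 30; median volumes compared when control median reached about 1000 mm³.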

Mus musculus [6] = assay: Effect of 3 mg/kg/dose of compound given iv q4d x 3 against sc human ovarian tumor (SK-OV3) in mice expressed as treated/ control mean tumor volume on day 30; format: functional; method in brief: as §3
Mus musculus [7] = assay: Effect of 3 mg/kg/dose of compound given iv q4d x 3 against sc human ovarian tumor (SK-OV3) in mice expressed as treated/ control ( 1000 mm**3) median tumor volume on day 30; format: functional; method in brief: as §3
Mus musculus [8] = assay: Effect of 3 mg/kg/dose of compound given iv q4d x 3 against sc human ovarian tumor (SK-OV3) in mice expressed as Mean tumor volume by day 30; format: functional; method in brief: as §3
Mus musculus [9] = assay: Toxicity at a dose of 830 mg/kg against M109 tumors conducted in female BALB/c mice; format: functional

Row | SMILES | T/C (Mus musculus [1]) [%] | T/C (Mus musculus [2]) [%] | half-life [3] [h] | IC50 (P388) [µM] | half-life [4] [h] | Tumor growth (Mus musculus [5]) [%] | T/C (Mus musculus [6]) [%] | T/C (Mus musculus [7]) [%] | Mean tumor volume (Mus musculus [8]) | Toxicity (deaths) (Mus musculus [9]) [%]
1 | COc1cccc2c1C(=O)c1c(O)c3c(c(O)c1C2=O)C[C@@](O)(C(=O)CNC(=O)OCc1cc(C)c(OC(=O)CCOCCOCCO)c(C)c1)C[C@@H]3OC1CC(N)C(O)C(C)O1 (stereo not given in full) | 67.9 | 90.3 | > 48 | 0.055 | 1.9 | – | – | – | – | –
2 | COc1cccc2c1C(=O)c1c(O)c3c(c(O)c1C2=O)C[C@@](O)(C(=O)CNC(=O)OCc1ccc(NC(=O)CCOCCOCCO)cc1)C[C@@H]3OC1CC(N)C(O)C(C)O1 (stereo not given in full) | – | 122.7 | > 48 | 0.457 | > 24 | – | – | – | – | –
3 | COc1cccc2c1C(=O)c1c(O)c3c(c(O)c1C2=O)C[C@@](O)(C(=O)CNC(=O)OCc1ccc(OC(=O)NCCOCCOCCO)cc1)C[C@@H]3OC1CC(N)C(O)C(C)O1 (stereo not given in full) | 64.6 | 84.1 | > 48 | 0.015 | 4 | 86 | 12 | 11 | 154 | –
4 | COc1cccc2c1C(=O)c1c(O)c3c(c(O)c1C2=O)C[C@@](O)(C(=O)CNC(=O)OCc1ccc(OC(=O)CCOCCOCCO)cc1)C[C@@H]3OC1CC(N)C(O)C(C)O1 (stereo not given in full) | – | 92.8 | > 24 | 0.008 | 0.4 | – | – | – | – | –
5 | COc1cccc2c1C(=O)c1c(O)c3c(c(O)c1C2=O)C[C@@](O)(C(=O)CNC(=O)OCc1ccc(OC(=O)C(C)(C)NC(=O)CCOCCOCCO)cc1)C[C@@H]3OC1CC(N)C(O)C(C)O1 (stereo not given in full) | – | 87.6 | > 48 | 0.018 | 1.3 | – | – | – | – | –
6 | COc1cccc2c1C(=O)c1c(O)c3c(c(O)c1C2=O)C[C@@](O)(C(C)=O)C[C@@H]3O[C@H]1C[C@H](N)[C@H](O)[C@H](C)O1 [DAUNORUBICIN] | 117 | 44.8 | – | 0.003 | – | 1226 | 92 | 54 | 1154 | –
7 | Cc1cc(COC(=O)NC(C)C)cc(C)c1NC(=O)OCCOCCOCCO | – | – | – | – | – | – | – | – | – | 0
8 | COc1cccc2c1C(=O)c1c(O)c3c(c(O)c1C2=O)C[C@@](O)(C(=O)CNC(=O)OCc1cc(C)c(OC(=O)OCCOCCOCCO)c(C)c1)C[C@@H]3OC1CC(N)C(O)C(C)O1 (stereo not given in full) | 74.4 | 90.3 | > 48 | 0.179 | 2.9 | – | – | – | – | –
9 | COc1cccc2c1C(=O)c1c(O)c3c(c(O)c1C2=O)C[C@@](O)(C(=O)CNC(=O)OCc1ccccc1OC(=O)NCCOCCOCCO)C[C@@H]3OC1CC(N)C(O)C(C)O1 (stereo not given in full) | 68.7 | 91.3 | > 48 | 0.035 | 3 | – | – | – | – | –
10 | COc1cccc2c1C(=O)c1c(O)c3c(c(O)c1C2=O)C[C@@](O)(C(=O)CNC(=O)OCc1ccccc1NC(=O)OCCOCCOCCO)C[C@@H]3OC1CC(N)C(O)C(C)O1 (stereo not given in full) | 117 | 112.2 | > 48 | 0.13 | > 24 | – | – | – | – | –
11 | Cc1cc(COC(=O)NC(C)C)cc(C)c1OC(=O)CCOCCOCCO | – | – | – | – | – | – | – | – | – | 0
12 | COc1cc(COC(=O)NC(CC(C)C)C(=O)OC(C)(C)C)cc(OC)c1OC(=O)CCOCCOCCO (stereo not given) | – | – | – | – | – | – | – | – | – | 0
13 | COc1cccc2c1C(=O)c1c(O)c3c(c(O)c1C2=O)C[C@@](O)(C(=O)CNC(=O)OCc1ccc(NC(=O)OCCOCCOCCO)cc1)C[C@@H]3OC1CC(N)C(O)C(C)O1 (stereo not given in full) | 129 | 75.3 | > 48 | 0.415 | > 24 | 400 | 21 | 41 | 272 | –
14 | COc1cc(COC(=O)NCC(=O)[C@]2(O)Cc3c(O)c4c(c(O)c3[C@@H](OC3CC(N)C(O)C(C)O3)C2)C(=O)c2c(OC)cccc2C4=O)cc(OC)c1OC(=O)CCOCCOCCO (stereo not given in full) | 48.2 | 68.6 | > 48 | 0.027 | 1 | – | – | – | – | –
